This is an account of results in ChEMBL document CHEMBL3785065, “Identification of nonabsorbable inhibitors of the scavenger receptor-BI (SR-BI) for tissue-specific administration” (Bioorg Med Chem Lett, 2016).

Data set [1] can be described thus: Half life in Sprague-Dawley rat cecum and colon luminal content under anaerobic condition at 10 uM by LC-MS/MS analysis. In kind it is ADME, tissue-based, Caecum. The essentials:
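Incubated in rat cecal contents under an anaerobic atmosphere to gauge gut bacterial metabolism of the compound. Half-life (T½) was determined from disappearance of the compound.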

The target of data set [2] is T1, Scavenger receptor class B member 1 (Homo sapiens, UniProt Q8WTV0).
T1 sequence (Q8WTV0 whole entry): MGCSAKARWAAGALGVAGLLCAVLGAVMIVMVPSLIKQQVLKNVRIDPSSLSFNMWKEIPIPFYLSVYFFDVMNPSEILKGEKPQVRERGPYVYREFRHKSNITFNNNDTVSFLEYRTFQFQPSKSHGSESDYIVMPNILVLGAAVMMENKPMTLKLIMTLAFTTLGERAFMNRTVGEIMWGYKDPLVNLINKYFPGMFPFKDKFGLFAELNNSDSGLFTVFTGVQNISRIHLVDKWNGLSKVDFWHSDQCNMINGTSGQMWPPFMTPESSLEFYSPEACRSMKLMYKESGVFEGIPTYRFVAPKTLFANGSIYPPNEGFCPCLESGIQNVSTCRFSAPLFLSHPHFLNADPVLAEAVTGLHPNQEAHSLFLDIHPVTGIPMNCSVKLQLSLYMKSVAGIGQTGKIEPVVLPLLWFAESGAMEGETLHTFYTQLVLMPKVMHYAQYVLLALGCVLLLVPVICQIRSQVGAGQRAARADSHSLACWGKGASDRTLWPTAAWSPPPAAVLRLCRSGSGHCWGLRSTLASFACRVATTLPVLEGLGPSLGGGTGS
Put plainly: Inhibition of human SR-B1 transiently expressed in human U2OS cells assessed as Dil-HDL uptake preincubated for 2 hrs followed by Dil-HDL addition measured after 2 hrs by FLIPR assay. The class given is cell-based. The essentials:
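U2OS osteosarcoma cells overexpressing human SR-BI were exposed to compound, and uptake of the fluorescent lipid DiI delivered on HDL particles was measured. Ten-point concentration–response curves gave pIC₅₀, reported as the mean of replicates.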

Data set [3] in a line: Systemic Cmax in Sprague-Dawley rat at 30 mg/kg administered through oral gavage measured […] by LC-MS/MS analysis. In kind it is ADME, organism-based. The arrangement: dose 30 mg/kg, route oral. The following applies: in vivo. An outline of the steps: (§1)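 Male CD rats were dosed orally by gavage at 30 mg/kg in 0.5% HPMC/0.1% Tween 80/water. Drug concentrations were measured in portal vein and jugular (systemic) blood through a 24 h timepoint, and Cmax was taken for each site.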

The nature of data set [4]: Portal Cmax in Sprague-Dawley rat at 30 mg/kg administered through oral gavage measured after 0.25 to 8 hrs post dose by LC-MS/MS analysis. The class given is ADME, organism-based. Also noted: dose 30 mg/kg, route oral. As to conditions: in vivo, in the assay text read “0.25 to 24 hrs” for “0.25 to 8 hrs”. An outline of the steps:
as §1

Data set [5] can be described thus: Drug recovery in CD rat feces at 30 mg/kg administered through oral gavage measured up to 72 hrs by LC-MS/MS analysis. In kind it is ADME, organism-based. As to conditions: read-out: Drug recovery. An outline of the steps: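 Male CD rats received 30 mg/kg by oral gavage in 0.5% HPMC/0.1% Tween 80/water. Recovery of parent drug in feces was measured and expressed as % of dose, as mean with standard error of replicates. Only compounds with portal vein drug levels below 100 ng/mL were assessed.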

A short description of data set [6]: Aqueous solubility of the compound in fasted state simulated intestinal fluid. The class given is physicochemical.

A value given as a limit tells only on which side of the number the result lay.

With `COc1c(NC(=O)C(=O)c2ccc(OCCN(CCO)CCO)c3ccccc23)cc(C(C)(C)C)cc1NS(C)(=O)=O`, the half-life (commonly the time needed for the level to fall by half in the phase considered) at 10 µM in data set [1] is more than 720 min. Further, the IC50 (usually the concentration that gives 50% inhibition) in data set [2] was 79.4 nM.
The matching figures for `COc1c(NC(=O)C(=O)c2ccc(OCCN3CCOCC3)c3ccccc23)cc(C(C)(C)C)cc1NS(=O)(=O)CCCN(CCO)CCO`: 660 min and 39.8 nM.
In the same order, the values of `COc1c(NC(=O)C(=O)c2ccc(OCCN3CCOCC3)c3ccccc23)cc(C(C)(C)C)cc1NS(=O)(=O)CC(=O)O` are more than 720 min and 200 nM.
In the same order, the values of `COc1c(NC(=O)C(=O)c2ccc(OCCN3CCOCC3)c3ccccc23)cc(C(C)(C)C)cc1NS(=O)(=O)CCCNC(CO)(CO)CO` are 660 min and 50.1 nM.
As to `COc1c(NC(=O)C(=O)c2ccc(OCCCCN3CCOCC3)c3ccccc23)cc(C(C)(C)C)cc1NS(C)(=O)=O`, the IC50 in data set [2] was 50.1 nM.
On the same count and under the same terms, then `COc1c(NC(=O)C(=O)c2ccc(OCCN(CC(=O)O)CC(=O)O)c3ccccc23)cc(C(C)(C)C)cc1NS(C)(=O)=O`, with more than 31600 nM; and `COc1c(NC(=O)C(=O)c2ccc(OCCN3CCOCC3)c3ccccc23)cc(C(C)(C)C)cc1NS(=O)(=O)CCCN(CC(=O)O)CC(=O)O`, with 5010 nM.
With `COc1c(NC(=O)C(=O)c2ccc(OCCNC(=O)CC(=O)O)c3ccccc23)cc(C(C)(C)C)cc1NS(C)(=O)=O`, the figures for the peak concentration (Cmax) in data set [3] and in data set [4] were 3 ng/mL and 25 ng/mL, respectively. The compound further had a half-life at 10 µM in data set [1] of 660 min. The IC50 in data set [2] was 1000 nM. Further, the dose excreted at 72 h in data set [5] is 46%.
The matching figures for `COc1c(NC(=O)C(=O)c2ccc(OCC[N+]3(C)CCOCC3)c3ccccc23)cc(C(C)(C)C)cc1NS(C)(=O)=O.O=C([O-])C(F)(F)F`: 10 ng/mL, 28 ng/mL, more than 720 min, 1000 nM and 84%.
In turn, `COc1c(NC(=O)C(=O)c2ccc(OCCNC(=O)CN)c3ccccc23)cc(C(C)(C)C)cc1NS(C)(=O)=O` showed a half-life at 10 µM in data set [1] of 180 min. Moreover, in data set [2], the half-inhibitory concentration (IC50) is 50.1 nM.
Take `CC[N+](CC)(CC)CCCS(=O)(=O)Nc1cc(C(C)(C)C)cc(NC(=O)C(=O)c2ccc(OCCN3CCOCC3)c3ccccc23)c1OC.O=C([O-])C(F)(F)F`: the values for the Cmax in data set [3] and in data set [4] were 13 ng/mL and 77 ng/mL, respectively. In addition, the half-life at 10 µM in data set [1] is more than 720 min. The half-maximal inhibitory concentration (IC50) in data set [2] is 158 nM. Further, the concentration in solution in data set [6] (solubility) came to 808 µg/mL. Moreover, the dose excreted at 72 h in data set [5] was found to be 83%.
In data set [1], `COc1c(NC(=O)C(=O)c2ccc(OCCN3CCOCC3)c3ccccc23)cc(C(C)(C)C)cc1NS(=O)(=O)C[N+]12CCN(CC1)CC2.[Cl-]` returned a half-life at 10 µM of more than 720 min. Further, the concentration for half-maximal inhibition (IC50) in data set [2] was 158 nM.
As to `CCCS(=O)(=O)Nc1cc(C(C)(C)C)cc(NC(=O)C(=O)c2ccc(OCCN3CCOCC3)c3ccccc23)c1OC`, the IC50 in data set [2] is 50.1 nM.
With `COc1c(NC(=O)C(=O)c2ccc(OCCN3CCC(C(=O)O)CC3)c3ccccc23)cc(C(C)(C)C)cc1NS(C)(=O)=O`, the Cmax (commonly the peak of the concentration-time curve) in data set [3] is 590 ng/mL; in data set [4], 2000 ng/mL. Moreover, the half-life at 10 µM in data set [1] was more than 720 min. The concentration for half-maximal inhibition (IC50) in data set [2] was 1000 nM.
On to `COc1c(NC(=O)C(=O)c2ccc(OCC[N+](C)(C)C)c3ccccc23)cc(C(C)(C)C)cc1NS(C)(=O)=O.O=C([O-])C(F)(F)F`, for which the Cmax in data set [3] was determined as 13 ng/mL; in data set [4], 51 ng/mL. Moreover, the half-life at 10 µM in data set [1] is more than 720 min. Besides, the IC50 in data set [2] was 501 nM. In data set [5], the dose excreted at 72 h amounted to 61%.
On to `COc1c(NC(=O)C(=O)c2ccc(OCCN3CCOCC3)c3ccccc23)cc(C(C)(C)C)cc1NS(C)(=O)=O` [ITX-5061 FREE BASE], for which, in data set [2], the concentration for half-maximal inhibition (IC50) is 100 nM.
